Only some compounds are listed: those with a hit (about 2.9% of all), similar ones and a draw of the others.
Tn6 DDE FP – disrupts Tn6 cyclic peptide binding to fibrin D-Dimer-E complex; Fibrin DD(E) TRITC-Tn6 fluorescence polarization displacement; inhibition, % at 8.3 µM; P02675; 0.21% of 370,000 active;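 active = inhibition above a per-campaign cutoff: mean of compounds within control limits plus 3 SD, cut at about 15% in these data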;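 also: 0% = median of all compound wells on the plate and 100% = blocking peptide control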
KLK7 zymogen act – proKLK7 (human) activation, primary screen | P49862 | 0.9% of 370,000 active | purified proKLK7, EDANS-DABCYL substrate fluorescence; 100% is mature enzyme control, 0% vehicle | activation, % at 7 µM;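 active = activation above the mean of all tested compounds plus 3 SD, computed per campaign excluding outliers beyond control limits, cut at about 13% in these data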
Target sequence (P49862 whole entry, looked up): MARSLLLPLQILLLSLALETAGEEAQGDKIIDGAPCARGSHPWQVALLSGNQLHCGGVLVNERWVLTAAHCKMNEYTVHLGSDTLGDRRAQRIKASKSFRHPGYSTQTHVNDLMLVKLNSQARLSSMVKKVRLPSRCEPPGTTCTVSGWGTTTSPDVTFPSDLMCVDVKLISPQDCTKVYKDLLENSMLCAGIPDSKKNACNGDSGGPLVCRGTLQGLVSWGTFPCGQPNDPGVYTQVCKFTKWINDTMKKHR
CendR NRP1 mod – modulators of CendR peptide binding to human neuropilin-1 | AID 602438 | O14786 | 0.85% of 360,000 active | inhibition, % at 25 µM | FAM-RPARPAR peptide binding to NRP-1, fluorescence polarization;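 active = inhibition or corrected inhibition above about 18%, plus a signal ratio from 0.5 to 1.5, limit read from the data, passing the limit was not always enough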
CRFR2-BP ag – agonists of human CRF-binding protein/CRF-R2 receptor complex; activation, % at 13.2 µM; 0.46% of 350,000 active; HEK293 CRF-R2/CRF-BP, calcium dye fluorescence (FLIPR); percent of saturating CRF peptide response;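 active = activation of at least 50%, plus an integration ratio under a set limit after plate pattern correction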;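 also: plate controls were neutral control wells without compound for no effect and CRF at EC100 for full effect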
CRFR2-BP antag – antagonists of CRF-binding protein/CRF-R2 receptor complex. HEK293 CRF-R2/CRF-BP, CRF-induced calcium fluorescence. inhibition, % at 11.8 µM. 0.59% of 350,000 active. AID 588475;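 active = inhibition of the ligand-induced calcium signal above about 50% at the single tested concentration, limit read from the data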
DDE Tn7 FP inh – DD(E)-Tn7 binding inhibition, primary FP screen | AID 720508 | inhibition, % at 8.3 µM | FP displacement of FITC-Tn7 peptide from fibrin DD(E); 0% = median of compound wells per plate | 0.13% of 370,000 active | P02675;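 active = inhibition above the mean of compounds falling within the control limits plus 3 SD of them, cut at about 14% in these data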;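 also: 0% = plate median of compound wells and 100% = 10 µM Aha-Tn7 peptide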
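Assay system: human fibrin DD(E). Input: DD(E) 2 µM final. Medium: Tris buffer with calcium and detergent, pH 7.8. Compound dosing: single point at 8.3 µM. Timing: 10 min plus 3 h, room temperature. Technique: fluorescence polarization of the labelled Tn7 tracer. Read-out: percent inhibition. Replicates: singlicate testing.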
Numbers without * were called inactive; . = not tested or not shown.

SMILES	Tn6 DDE FP	KLK7 zymogen act	CendR NRP1 mod	CRFR2-BP ag	CRFR2-BP antag	DDE Tn7 FP inh
COc1cccc(OC)c1C(=O)Nc1cccc(NC(=O)c2cccs2)c1	-1	1	10	0	-2	-11
CN(C)C=Nc1nc2c(Br)ccc(Br)c2cc1C(=O)NCC(C)(C)C	-4	0	.	.	.	-1
O=C1CCC(C(=O)OCc2nnc(-c3ccc(Cl)cc3)o2)=NN1	3	0	7	0	1	0
COc1c2c(nc3occc13)C(CC=C(C)C)(OC)C(=O)C=C2 (stereo not drawn)	0	0	3	0	1	-3
O=C1CCC/C=C\C[C@@H](CC(=O)N(CCO)Cc2ccccc2)C(=O)N2CCC[C@H]2CO1	-7	-1	28*	1	-8	2
O=C1C(NS(=O)(=O)c2cccs2)=C(N2CCN(c3cccc(Cl)c3)CC2)C(=O)c2ccccc21	6	1	40*	1	9	0
CCCNC(=O)c1cc(C)no1	-2	0	25*	1	-14	-10
C=CCC12C=C(OC)C(=O)C(C1=O)C1c3ccccc3CC12 (stereo not drawn)	0	0	.	.	.	2
O=C(Nc1ccc(F)cc1)c1nc(S(=O)(=O)Cc2ccccc2)ncc1Cl	-1	1	1	-1	56*	2
CCOc1ccc(C(=O)c2cccs2)cc1	0	0	1	-1	51*	9
CC1=[N+](C)c2c(ccc3cccnc23)C1(C)C	153*	2	-2	13	-7	-9
Cc1nnc(NC(=O)c2cc(S(=O)(=O)N(C)C)ccc2N2CCCC2)s1	8	1	23*	0	0	2
C=CCN1[C@@H](CC(C)C)COc2cc(N3CCSCC3)ccc2S1(=O)=O	5	0	.	.	.	-2
Cc1ccc(S(=O)(=O)c2nnn3c2nc(N2CCOCC2)c2ccccc23)cc1C	4	0	4	1	55*	0
COc1ccc(Oc2c(C=O)c3ccccc3n2C)cc1	7	-1	26*	1	1	-1
Cc1nn(C)cc1CN(C)C(=O)c1cc2nc(-c3ccco3)cc(C(F)(F)F)n2n1	7	16*	-12	-1	0	0
CCOc1ccc(NC(=O)[C@@H](NC(=O)c2ccccc2Br)C(C)C)cc1	-2	1	0	1	-3	5
O=C(c1sccc1Cl)N1CCC(n2nnc3ncccc32)CC1	8	0	.	.	.	-5
COc1ccc([N+](=O)[O-])cc1NC(=O)CCNC(=O)Cn1ccc2ccccc2c1=O	4	1	30*	0	-6	-2
COCCNC(=O)C[C@H]1CC[C@H]2[C@@H](COc3ccc(NC(=O)Nc4cccc(F)c4)cc3C(=O)N2C)O1	-1	1	.	.	.	10
Cc1ccc(NC(=O)[C@@H]2CC(=O)O[C@@H]2c2ccccc2)c(C)c1	-2	0	.	.	.	4
O=Nc1c(O)n(Cc2c(Cl)cccc2Cl)c2ccccc12	-6	0	-10	163*	-9	2
O=C(NCc1ccco1)C1CC(c2ccc(C(F)(F)F)cc2)=NO1 (stereo not drawn)	-5	1	31*	-1	-2	-8
Brc1ccc(N/N=C(/N=Nc2nn[nH]n2)c2ccccc2)cc1	-1	0	42*	-2	21	5
Cc1c(S(=O)(=O)N2CCCC(C(=O)O)C2)cnn1C (stereo not drawn)	-2	0	22*	-3	-9	0
SMILES	Tn6 DDE FP	KLK7 zymogen act	CendR NRP1 mod	CRFR2-BP ag	CRFR2-BP antag	DDE Tn7 FP inh
C/C(=N/NC(=O)CN1CCN(Cc2ccccc2Cl)CC1)c1cccc(O)c1	2	0	.	.	.	-11
CCOc1cccc(-c2nn3c(-c4cccc(C)c4)nnc3s2)c1	-6	0	.	.	.	0
CCOC(=O)C1CCCN(C(=O)c2cnn3c(C(F)(F)F)cc(-c4ccccc4)nc23)C1 (stereo not drawn)	0	6	-1	-2	-2	1
CCN(CC)CCCNc1oc(-c2ccc(OC)c(OC)c2)nc1C#N	0	7	-12	0	9	-1
O=C1c2ccccc2-c2onc3ccc(NCCCn4ccnc4)c1c23	.	.	.	194*	-166	.
CC1(c2ccc(OC(F)F)cc2)NC(=O)N(CC(=O)Nc2cccnc2Cl)C1=O (stereo not drawn)	-3	0	15	96*	-52	-1
CCCCC(CC)CO (stereo not drawn)	4	0	7	-3	14	-3
Cc1ccccc1N1CCN(C(=O)COc2cc(=O)n(C)c3ccccc23)CC1	2	0	.	.	.	-9
COc1ccc(C(=O)/C(C#N)=N/Nc2cccc([N+](=O)[O-])c2)cc1	1	0	12	28	57*	8
C=CCn1c(SCc2ccc(F)cc2)nc2c1c(=O)[nH]c(=O)n2C	4	0	2	-3	62*	9
Nc1nn2c(-c3ccccc3)cc(=O)[nH]c2c1N=Nc1ccc(Br)cc1	-1	0	8	-1	73*	-1
C#CCCOC(=O)N1C2=NC(C(=O)OC)=C(C(=O)OC)[C@@H]3N(C)c4ccccc4[C@]23C[C@H]1CO	1	1	26*	-1	2	-2
Cc1ccc(C(=O)NNC(=O)CSc2nnc(C(C)C)n2C)cc1	6	1	20*	-1	5	-3
O=C(NN=Cc1ccc(O)cc1)c1cc(-c2ccc(Cl)cc2)n[nH]1	-6	-2	.	.	.	1
Cc1cccc(S(=O)(=O)c2c(N)n(Cc3ccco3)c3nc4ccccc4nc23)c1	-1	-24	-110	97*	-93	8
COc1ccc(CN2C(C(=O)NC3CCCC3)CSCCS2(=O)=O)cc1 (stereo not drawn)	4	0	.	.	.	4
Cc1c(Cl)c(C(F)(F)F)nn1CC(=O)N1CCSCC1	1	0	48*	-2	6	8
O=C(CC1CCCC1)N1CC[C@H]2[C@H](CCCN2Cc2ccc(F)cc2)C1	-1	0	.	.	.	-5
